Data on one molecule can be found in ChEMBL document CHEMBL5030567, “Macrocyclic Inhibitors of HGF-Activating Serine Proteases Overcome Resistance to Receptor Tyrosine Kinase Inhibitors and Block Lung Cancer Progression” (J Med Chem, 2021).

Structures are written as SMILES. The source made the active and inactive calls. The rule behind the calls is not given here. Numbered stars: 1 amine (or outer) side, 2 acyl side, 3 side chain; on linkers, the order of the positions; unused ones are H or OH. Square brackets hold non-standard residues; d marks the D form. Peptide text beside a SMILES is read from it. X1 = N=C(N)NCCC[C@H](N[*:1])C(=O)c1nc2ccc(C(=O)[*:2])cc2s1

Series [1] has as its target Prothrombin (Homo sapiens, UniProt P00734). The series is described as follows: Inhibition of recombinant thrombin (unknown origin) using D-Phe-Pip-Arg-pNA as substrate preincubated for 30 mins followed by substrate addition by chromogenic assay.
The nature of series [2]: Toxicity in NSG mouse assessed as body weight loss at 20 to 100 mg/kg, ip administered for 7 days. Conditions: in vivo, dose 20-100 mg/kg, time 7 day. In kind it is organism-based.
A short description of series [3]: Toxicity in hHGF knock in NSG mouse xenografted with human NCI-H596 cells at 50 mg/kg, ip administered daily for 25 days. It counts as organism-based. Conditions: in vivo, 600 h, time 25 day.
Series [4] has as its system NCI-H596. The series is described as follows: Antitumor activity against human NCI-H596 cells xenografted in hHGF knock in NSG mouse assessed as tumor growth inhibition at 50 mg/kg, ip administered daily for 25 days. The conditions noted are these: time 25.0 day. It counts as functional, organism-based.
Series [5] can be described thus: Stability in mouse plasma assessed as half life. In kind it is ADME, cell-free.
The target in series [6] is T1, Suppressor of tumorigenicity 14 protein (Homo sapiens) (UniProt Q9Y5Y6).
T1 sequence (whole entry): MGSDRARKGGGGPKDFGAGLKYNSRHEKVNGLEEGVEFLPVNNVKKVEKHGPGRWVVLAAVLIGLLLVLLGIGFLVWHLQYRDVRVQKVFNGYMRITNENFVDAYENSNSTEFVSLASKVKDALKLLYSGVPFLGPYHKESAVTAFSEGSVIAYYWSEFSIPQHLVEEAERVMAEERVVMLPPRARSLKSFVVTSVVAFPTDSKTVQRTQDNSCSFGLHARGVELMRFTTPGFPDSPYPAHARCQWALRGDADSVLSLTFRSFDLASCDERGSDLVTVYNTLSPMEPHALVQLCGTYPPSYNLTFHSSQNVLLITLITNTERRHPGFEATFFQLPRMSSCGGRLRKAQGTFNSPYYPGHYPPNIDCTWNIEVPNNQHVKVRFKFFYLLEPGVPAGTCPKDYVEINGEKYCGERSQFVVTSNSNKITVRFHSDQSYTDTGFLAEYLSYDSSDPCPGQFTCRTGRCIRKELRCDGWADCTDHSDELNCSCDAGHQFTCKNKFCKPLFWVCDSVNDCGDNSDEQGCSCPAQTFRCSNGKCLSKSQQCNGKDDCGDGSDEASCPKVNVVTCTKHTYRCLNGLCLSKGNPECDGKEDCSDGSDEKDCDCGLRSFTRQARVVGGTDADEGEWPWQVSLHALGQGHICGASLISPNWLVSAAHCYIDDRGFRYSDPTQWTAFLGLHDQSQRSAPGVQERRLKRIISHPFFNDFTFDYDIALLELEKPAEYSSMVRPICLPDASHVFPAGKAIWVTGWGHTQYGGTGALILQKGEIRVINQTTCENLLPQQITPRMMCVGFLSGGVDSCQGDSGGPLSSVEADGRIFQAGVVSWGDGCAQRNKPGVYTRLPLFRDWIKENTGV
In words: Inhibition of recombinant human N-terminal met-His6-tagged matriptase catalytic domain (Gly596 to Val855 residues) expressed in Escherichia coli mediated pro-HGF activation preincubated for 30 mins followed by pro-HGF addition and measured after 1 hr by immunoblotting analysis. Summed up: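 Recombinant pro-HGF (10 ng) incubated one hour with matriptase (1 nM), hepsin (10 nM) or HGFA (5 nM), with or without inhibitor. Processing detected by immunoblot with a polyclonal antibody recognizing pro-HGF and the HGF alpha and beta chains; active HGF served as positive control.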

Series [7] has as its system HCC827. The series is described as follows: Inhibition of pro-HGF stimulated wound healing in human HCC827 cells preincubated for 30 mins followed by pro-HGF stimulation and measured after 24 hrs by crystal violet staining based assay. In kind it is functional, cell-based. In outline: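 HCC827 monolayers grown to confluence, serum-starved overnight, then scratched. Cells were pre-incubated 30 min with inhibitor (10 µM) and stimulated with HGF or pro-HGF for 24 h. Wells stained with crystal violet to score closure. n=3; one-way ANOVA versus pro-HGF alone.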

Series [8] relates to HCC827. In words: Cytotoxicity against human HCC827 cells assessed as reduction in cell viability at 0.1 to 1 uM after 72 hrs in presence of pro-HGF by crystal violet staining based assay. The conditions noted are these: dose 0.1-1 µM.

As for `CC(=O)N[C@@H](CO)C(=O)N[C@@H](CCCCN)C(=O)N[C@@H](CC(C)C)C(=O)N[C@@H](CCCNC(=N)N)C(=O)c1nc2ccc(C(=O)N[C@H](C(N)=O)C(C)C)cc2s1` (Ac-SKL[X1]V-NH2), the IC50 in series [1] was 9 µM. Further, the Activity entry in series [2] and in series [3] was “Non-Toxic” throughout. The outcome in series [4] and in series [8] was Active. In addition, the t1/2 in series [5] was 3.07 h. Moreover, the inhibition entry in series [6] and in series [7] was “Active” in each case.
